# The list is not random: actives were taken first. Their share in the collection is about 3.7%.
# hERG rescue: hERG (human) protection from proarrhythmic block. Q12809. CHO-hERG, FluxOR thallium flux, dofetilide IC70 present. activation (rescue from dofetilide block), less the hit threshold, % at 10 µM. 0.51% of 310,000 active. AID 1511;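 active = activation above the mean of controls blocked by dofetilide plus 5 SD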;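 note: thallium influx through hERG after potassium depolarization seen as dye fluorescence rise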
# KCNK9 inh-1: inhibitors of human KCNK9 two-pore domain potassium channel. HEK293 KCNK9, FluxOR thallium flux fluorescence; stronger effect = lower value. Q9NPC2. B-score at 10 µM. 1.2% of 310,000 active;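 active = ratio B-score over 3 SD below the library mean, with starting fluorescence within 5 SD of its mean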;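 note: negative B-score means less thallium flux so channel inhibition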
# KCNQ1 act: human KCNQ1 channel potentiation or activation | P51787 | CHO-K1 KCNQ1, thallium flux FluxOR fluorescence; stronger effect = higher value | B-score at 10 µM | 0.35% of 310,000 active;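 active = fluorescence ratio B-score, a plate-corrected score, at least three library SD, with initial intensity B-score within 5 SD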
#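 Assay system: CHO-K1 cells stably expressing KCNQ1; Medium: assay buffer with matched DMSO; Also added: K+/Tl+ depolarizing stimulus; Dosing: single dose; Timing: dye 90 min, compound 20 min, room temperature; Measured by: kinetic FluxOR thallium fluorescence, 10-s 1-Hz baseline, 110-s post-stimulus read; Read-out: peak-minus-minimum fluorescence over initial fluorescence, negative-control normalized, B-scored.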
# KCNK3 block: human KCNK3 channel inhibition, primary screen | O14649 | CHO-KCNK3 thallium flux, FluxOR fluorescence; stronger effect = lower value | B-score at 10 µM | 0.84% of 340,000 active;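 active = B-score under library mean minus 4 SD, starting fluorescence ratio at most library mean plus 5 SD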;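 note: more negative B-score means stronger inhibition of thallium flux through KCNK3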
# KCNQ1 inh: human KCNQ1 channel inhibition; CHO-K1 KCNQ1, FluxOR thallium flux fluorescence; stronger effect = higher value; B-score at 10 µM; 1.3% of 310,000 active; AID 2642;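 active = compounds whose thallium flux B-score, printed positive for inhibition, exceeds three library SD while starting fluorescence stays within three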;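 note: channel opened by potassium depolarization with thallium stimulus after 20 min compound exposure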
# Kir21 inh: inhibitors of mouse Kir2.1 inward-rectifier potassium channel; 0.85% of 310,000 active; AID 1672; B-score at 10 µM; HEK293-Kir2.1, FluxOR thallium flux fluorescence; stronger effect = lower value;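 active = fluorescence ratio B-score at or below minus 3 SD of library scores, with starting-brightness B-score within 2 SD, cut at about -4.2 in these data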;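 note: channel flux triggered by added potassium and thallium sulfate stimulus; B-score of peak minus minimum fluorescence over baseline after thallium stimulus; more negative B-score means stronger Kir2.1 block with less thallium influx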
# hERG inh: blocks human hERG, in counter-screen for Kir2.1 inhibitors | shares compounds with Kir21 inh | hERG-expressing cells, thallium flux | inhibition, % at 10 µM | 20% of 320 active | AID 2236;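 note: host cells are CHO cells stably expressing hERG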
# KCNK9 inh-2: human KCNK9 off-target activity of Kir2.1 blockers. shares compounds with Kir21 inh. KCNK9-expressing cells, ion flux inhibition. inhibition, % at 10 µM. 5% of 320 active. AID 2329
# Kir21 ephys inh: inhibitors of mouse Kir2.1 potassium channel. shares compounds with Kir21 inh. Kir2.1 cells, automated patch-clamp current inhibition. inhibition, % at 25 µM. 71% of 320 active. AID 463252
# KCNK9 block conf: confirmation of human KCNK9 potassium channel inhibitors; shares compounds with KCNK9 inh-1; HEK293 KCNK9 cells, FluxOR thallium flux fluorescence; inhibition, % at 10 µM; 43% of 4,900 active; AID 492992;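 active = thallium signal inhibited by more than 5 SD of the compound-free buffer control wells, on both duplicate plates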;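 note: 0% = assay buffer control wells without compound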
# Kir2-1 spec: tests whether KCNK9 modulators also affect mouse Kir2.1; shares compounds with KCNK9 inh-1; Kir2.1 cells, FluxOR thallium flux fluorescence; inhibition, % at 10 µM; 4% of 4,900 active; AID 492993;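 active = thallium signal drop more than 5 SD beyond the mean of the no-compound control wells, seen in both duplicate plates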;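 note: signal is fluorescence rise after thallium addition divided by baseline fluorescence; plate controls were assay buffer only for no effect and full block by chlorpromazine control for full effect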
# HEK293 Tl ctr: non-induced cell nonspecific activity of KCNK9 modulators. shares compounds with KCNK9 inh-1. non-induced KCNK9-HEK293, FluxOR thallium flux. inhibition, % at 10 µM. 40% of 4,900 active. AID 492997;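 active = thallium signal drop beyond 5 SD of the untreated control mean, on both duplicate plates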;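 note: plate controls were buffer only IC0 wells for no effect and SID17386958 at its maximal inhibitory level for full effect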
# KCNK3 inh conf: confirmation of human KCNK3 two-pore domain potassium channel inhibitors; shares compounds with KCNK3 block; CHO-KCNK3 thallium flux, FluxOR fluorescence; 0% buffer, 100% carvedilol maximal block; ratio percent of control, % at 10 µM; 99% of 2,400 active; AID 651638;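 active = ratio percent of control, averaged over triplicates, above buffer control mean plus 5 SD, cut at about 64% in these data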;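 note: ratio is the fluorescence rise from min to max over baseline after thallium stimulus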
# KCNK3 uninduced: KCNK3 inhibitor counter-screen hit in non-induced cells; shares compounds with KCNK3 block; non-induced KCNK3 parental cells, FluxOR thallium flux; stronger effect = lower value; thallium flux ratio (lower = more inhibition) at 10 µM; 40% of 2,400 active;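 active = thallium flux ratio, averaged over three wells, more than 5 SD below the buffer control mean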;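 note: host cells are CHO cells without KCNK3 induction; ratio is peak minus trough fluorescence over baseline then normalized to buffer controls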
# * marks the source's active call; other numbers are inactive results; i = inactive; / = no result shown. Unless noted, the rule behind the calls is not given here.
SMILES,hERG rescue,KCNK9 inh-1,KCNQ1 act,KCNK3 block,KCNQ1 inh,Kir21 inh,hERG inh,KCNK9 inh-2,Kir21 ephys inh,KCNK9 block conf,Kir2-1 spec,HEK293 Tl ctr,others
CCOC(=O)CSc1nc(Cc2ccccc2)nc2ccccc12,-12.0,-13.4*,i,i,i,-5.99*,i,i,31.9%*,36.0%*,i,i,KCNK3 inh conf=96.3*;KCNK3 uninduced=i
Cc1noc(C)c1COC(=O)CCN1c2ccccc2Sc2ccccc21,-8.5,i,i,-9.66*,i,-7.3*,i,i,10.4%*,/,/,/,KCNK3 inh conf=125.7*;KCNK3 uninduced=0.137*
O=C(O)c1cnn(-c2nc(-c3ccc(Cl)c(Cl)c3)cs2)c1C(F)(F)F,-3.5,i,i,i,i,3.04,i,i,i,i,i,i,
CN(C)C(CNc1ncnc2sc3c(c12)CCCC3)c1ccco1 (configuration not stated),-4.8,i,i,i,i,1.36,/,/,/,i,i,i,
CCOc1ccc(OCCn2c(S(=O)(=O)O)nc3c(N)ncnc32)cc1,-8.4,i,i,i,i,0.27,/,/,/,/,/,/,
Cc1cc(C)c(C)c(OCCCCN(C)Cc2ccccc2)c1,-5.8,i,i,i,i,-7.28*,i,i,8.7%*,i,46.5%*,i,
CC(C)(C)C1CCc2c(sc3c2C(=O)NC(c2ccco2)N3)C1 (configuration not stated),2.0,i,i,i,i,1.14,/,/,/,i,i,i,
CN(Cc1c(C(=O)N(C)Cc2ccccc2)nc2ccccn12)CC1Cc2ccccc2O1 (configuration not stated),-13.0,i,i,i,i,-2.11,/,/,/,/,/,/,
O=C(O)Cn1cc(C(=O)c2cccs2)c2ccccc21,-9.1,i,i,i,i,2.55,/,/,/,/,/,/,
